pIC50: −log10 of the molar value. Active and inactive are the calls of the source. No cut-off for these calls is given here.
Tests used:
[1] = Upregulation of p53 expression in human HCT116 cells at 7.5 to 30 uM after 24 hrs by Western blot analysis; format: functional, cell-based; settings: HCT-116
[2] = Decrease in Skp1 expression in human HCT116 cells at 7.5 to 30 uM after 24 hrs by western blot analysis; format: functional, cell-based; settings: HCT-116
How it was run: (§1)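 HCT116 cells exposed 24 h in complete medium; lysed in RIPA buffer (pH 8.0), protein by BCA, equal loads run on 8–13% SDS-PAGE, PVDF transfer, blocked in 5% BSA/TBST, primary antibodies overnight at 4 °C, HRP secondaries 2 h RT, ECL detection; β-actin as loading control.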

[3] = Upregulation of MDM2 expression in p53-null human HCT116 cells at 7.5 to 30 uM after 24 hrs by Western blot analysis; format: functional, cell-based; settings: HCT-116
[4] = tested on: HCT-116; test: Induction of cell cycle arrest in human HCT116 cells assessed as accumulation at sub-G1 phase at 15 uM after 24 hrs by propidium iodide staining-based flow cytometric analysis in presence of RNase A (reference value: 1.5%); format: functional
[5] = tested on: HCT-116; test: Induction of apoptosis in human HCT116 cells assessed as late apoptotic cells at 30 uM after 48 hrs by annexin V-FITC/propidium iodide staining-based flow cytometric analysis (reference value: 7.2%); format: functional
[6] = tested on: HCT-116; test: Induction of apoptosis in human HCT116 cells assessed as viable cells at 30 uM after 48 hrs by annexin V-FITC/propidium iodide staining-based flow cytometric analysis in presence of NAC (reference value: 87.4%); format: functional; settings: HCT-116, 48 h, read-out: Activity
[7] = tested on: HCT-116; test: Induction of apoptosis in human HCT116 cells assessed as late apoptotic cells at 30 uM after 48 hrs by annexin V-FITC/propidium iodide staining-based flow cytometric analysis in presence of NAC (reference value: 7.2%); format: functional
[8] = tested on: HCT-116; test: Induction of cell cycle arrest in human HCT116 cells assessed as accumulation at G2/M phase at 15 uM after 24 hrs by propidium iodide staining-based flow cytometric analysis in presence of RNase A (reference value: 20.6%); format: functional
[9] = tested on: HCT-116; test: Induction of apoptosis in human HCT116 cells assessed as viable cells at 7.5 uM after 48 hrs by annexin V-FITC/propidium iodide staining-based flow cytometric analysis (reference value: 91.2%); format: functional; settings: HCT-116, 48 h, read-out: Activity
[10] = Downregulation of cyclin A expression in human HCT116 cells at 7.5 to 30 uM after 24 hrs by Western blot analysis; format: functional, cell-based; settings: HCT-116; how it was run: as §1
[11] = biological target: Serine-protein kinase ATM/ATR (Homo sapiens) (UniProt Q13315+Q13535); test: Activation of ATM/ATR in human HCT116 cells assessed as increase in Chk2 phosphorylation at Thr68 at 7.5 to 30 uM after 24 hrs by Western blot analysis; format: cell-based; settings: HCT-116; how it was run: as §1
[12] = tested on: HCT-116; test: Induction of apoptosis in human HCT116 cells assessed as cleaved PARP level at 30 uM up to 24 hrs by Western blot analysis; format: functional, cell-based
[13] = tested on: HCT-116; test: Induction of apoptosis in human HCT116 cells assessed as dead cells at 15 uM after 48 hrs by annexin V-FITC/propidium iodide staining-based flow cytometric analysis (reference value: 2%); format: functional
[14] = tested on: HCT-116; test: Increase in p21 expression in human HCT116 cells after 24 hrs by western blot analysis; format: functional, cell-based; how it was run: as §1
[15] = Downregulation of cyclin B1 expression in human HCT116 cells at 7.5 to 30 uM after 24 hrs by Western blot analysis; format: functional, cell-based; settings: HCT-116; how it was run: as §1
[16] = Antiproliferative activity against human HCT116 cells assessed as cell viability after 72 hrs by SRB assay; format: functional, cell-based; settings: HCT-116, 72 h
How it was run: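 HCT116 cells in 96-well plates exposed 24, 48 or 72 h; TCA fixation, 0.4% SRB staining, dye solubilised in 10 mM Tris pH 10.0, absorbance at 515 nm; viability relative to solvent-treated control.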

[17] = tested on: HCT-116; test: Induction of morphological change in human HCT116 cells assessed as loss of contact with adjacent cells at 30 uM after 24 to 48 hrs by phase contrast microscopic analysis; format: functional, cell-based
How it was run: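 HCT116 cells incubated with compound for 24 h, then viewed and photographed under phase-contrast microscopy; also examined at 48 h.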

[18] = tested on: Mus musculus; test: Upregulation of p27 in human HCT116 cells xenografted in nude mouse at 5 to 10 mg/kg, ip administered 3 times per week measured on day 41 by Western blot analysis; format: functional, organism-based; settings: HCT-116
How it was run: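 HCT116 xenografts in nude mice dosed ip at 5 or 10 mg/kg three times weekly to day 41. Portions of the excised frozen tumors were thawed on ice, homogenized in complete lysis buffer, protein quantified by Bradford, and p21, p27 and Skp2 assessed by Western blot with β-actin as internal control.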

[19] = biological target: Cyclin-dependent kinase inhibitor 1B/S-phase kinase-associated protein 2 (Homo sapiens) (UniProt Q13309+P46527); test: Inhibition of Skp2/p27 protein interaction in human HCT116 cells after 24 hrs by immunoprecipitation assay; format: cell-based; settings: HCT-116
Cyclin-dependent kinase inhibitor 1B/S-phase kinase-associated protein 2 (Homo sapiens), sequence (P46527 whole entry, looked up): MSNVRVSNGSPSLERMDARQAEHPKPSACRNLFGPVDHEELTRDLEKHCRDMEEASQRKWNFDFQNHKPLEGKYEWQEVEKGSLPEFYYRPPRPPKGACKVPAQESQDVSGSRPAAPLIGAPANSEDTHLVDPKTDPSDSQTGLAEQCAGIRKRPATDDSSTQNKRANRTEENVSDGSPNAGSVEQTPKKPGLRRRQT
Cyclin-dependent kinase inhibitor 1B/S-phase kinase-associated protein 2 (Homo sapiens), sequence (Q13309 whole entry, looked up): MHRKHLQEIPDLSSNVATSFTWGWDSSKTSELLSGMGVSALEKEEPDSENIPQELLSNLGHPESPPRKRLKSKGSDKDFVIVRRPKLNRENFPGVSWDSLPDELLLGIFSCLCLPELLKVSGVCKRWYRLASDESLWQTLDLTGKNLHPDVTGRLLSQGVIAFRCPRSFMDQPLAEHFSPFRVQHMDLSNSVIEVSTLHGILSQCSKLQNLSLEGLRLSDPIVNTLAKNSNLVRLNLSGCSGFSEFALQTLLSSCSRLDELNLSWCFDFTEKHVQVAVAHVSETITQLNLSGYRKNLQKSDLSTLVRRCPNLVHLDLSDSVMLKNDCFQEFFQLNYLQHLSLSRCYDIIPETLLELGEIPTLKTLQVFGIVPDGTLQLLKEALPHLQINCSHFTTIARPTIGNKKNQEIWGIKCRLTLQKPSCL
How it was run: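 Protein measured by Bradford. Equal protein incubated with Protein G sepharose and the capture antibody (anti-p53, anti-Cul-1 or anti-Skp2) overnight at 4 °C. Bead eluates boiled in Laemmli/2-mercaptoethanol and analysed by Western blot.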

[20] = tested on: HCT-116; test: Induction of apoptosis in human HCT116 cells assessed as cleaved caspase 3 level at 30 uM up to 24 hrs by Western blot analysis in presence of NAC; format: functional, cell-based
[21] = tested on: HCT-116; test: Induction of reactive oxygen species in human HCT116 cells at 7.5 uM after 48 hrs by DCFH-DA staining-based flow cytometric analysis (reference value: 5.1%); format: functional
[22] = tested on: HCT-116; test: Induction of reactive oxygen species in human HCT116 cells at 30 uM after 48 hrs by DCFH-DA staining-based flow cytometric analysis (reference value: 5.1%); format: functional
How it was run: (§2)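 HCT116 cells seeded overnight, then exposed to test compounds, alone or with NAC, for 48 h in complete medium. Loaded with 20 μM DCFH-DA for 30 min; intracellular ROS in 20 000 cells per group read by flow cytometry as histograms.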

[23] = tested on: HCT-116; test: Induction of cell cycle arrest in human HCT116 cells assessed as accumulation at S phase at 7.5 uM after 24 hrs by propidium iodide staining-based flow cytometric analysis in presence of RNase A (reference value: 13.4%); format: functional
[24] = tested on: HCT-116; test: Induction of reactive oxygen species in human HCT116 cells at 15 uM after 48 hrs by DCFH-DA staining-based flow cytometric analysis (reference value: 5.1%); format: functional; how it was run: as §2
[25] = tested on: HCT-116; test: Induction of cell cycle arrest in human HCT116 cells assessed as accumulation at G2/M phase at 7.5 uM after 48 hrs by propidium iodide staining-based flow cytometric analysis in presence of RNase A (reference value: 19.7%); format: functional
[26] = biological target: Tumour suppressor p53/oncoprotein Mdm2 (Homo sapiens) (UniProt P04637+Q00987); test: Inhibition of MDM2/P53 protein interaction in human HCT116 cells assessed as stabilization of p53 at 7.5 to 30 uM after 24 hrs by western blot analysis; format: cell-based; settings: HCT-116
Tumour suppressor p53/oncoprotein Mdm2 (Homo sapiens), sequence (P04637 whole entry, looked up): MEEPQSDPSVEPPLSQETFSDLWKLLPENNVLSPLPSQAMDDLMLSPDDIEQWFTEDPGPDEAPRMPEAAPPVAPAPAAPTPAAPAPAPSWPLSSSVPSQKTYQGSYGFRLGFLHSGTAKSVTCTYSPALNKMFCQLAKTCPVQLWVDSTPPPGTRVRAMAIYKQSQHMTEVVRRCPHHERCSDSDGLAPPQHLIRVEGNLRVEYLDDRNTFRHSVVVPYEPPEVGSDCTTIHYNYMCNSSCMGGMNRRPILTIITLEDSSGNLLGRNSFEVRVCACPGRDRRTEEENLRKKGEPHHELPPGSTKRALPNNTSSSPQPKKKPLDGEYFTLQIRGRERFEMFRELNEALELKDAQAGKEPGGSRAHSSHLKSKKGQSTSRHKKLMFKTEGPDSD
Tumour suppressor p53/oncoprotein Mdm2 (Homo sapiens), sequence (Q00987 whole entry, looked up): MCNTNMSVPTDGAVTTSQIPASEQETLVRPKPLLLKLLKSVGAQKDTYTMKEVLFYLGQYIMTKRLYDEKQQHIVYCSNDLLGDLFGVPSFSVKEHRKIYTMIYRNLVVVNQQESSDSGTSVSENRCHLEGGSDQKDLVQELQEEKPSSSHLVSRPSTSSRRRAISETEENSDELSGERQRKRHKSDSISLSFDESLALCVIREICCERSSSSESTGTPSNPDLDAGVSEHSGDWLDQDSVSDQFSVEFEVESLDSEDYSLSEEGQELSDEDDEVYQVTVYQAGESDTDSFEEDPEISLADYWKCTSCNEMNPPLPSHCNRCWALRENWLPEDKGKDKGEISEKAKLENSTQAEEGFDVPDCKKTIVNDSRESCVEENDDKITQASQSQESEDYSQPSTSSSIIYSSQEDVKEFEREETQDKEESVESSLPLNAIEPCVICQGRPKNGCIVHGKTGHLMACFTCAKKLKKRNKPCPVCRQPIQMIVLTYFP

[27] = tested on: HCT-116; test: Induction of apoptosis in human HCT116 cells assessed as early apoptotic cells at 7.5 uM after 48 hrs by annexin V-FITC/propidium iodide staining-based flow cytometric analysis (reference value: 1.6%); format: functional
[28] = tested on: HCT-116; test: Induction of reactive oxygen species in human HCT116 cells after 48 hrs by DCFH-DA staining-based flow cytometric analysis; format: functional, cell-based; how it was run: as §2

Compound: O=C/C=C/c1ccc2c(c1)O[C@@H](CO)[C@H](c1ccc(O)c(O)c1)O2 [AMERICANIN A]
- Activity [1]: Active
- Activity [2]: Active
- Activity [3]: Active
- Activity [4]: 3%
- Activity [5]: 36.5%
- viability at 30 µM [6]: 73.2%
- Activity [7]: 18.9%
- Activity [8]: 31.8%
- viability at 7.5 µM [9]: 84.6%
- Activity [10]: Active
- Activity [11]: Dose-dependent effect
- Activity [12]: Active
- Activity [13]: 0.4%
- Activity [14]: Dose-dependent effect
- Activity [15]: Active
- pIC50 [16]: 5.06
- Activity [17]: Active
- Activity [18]: Active
- inhibition [19]: inactive
- Activity [20]: inactive
- Activity [21]: 5.2%
- Activity [22]: 47.4%
- Activity [23]: 15.6%
- Activity [24]: 7.9%
- Activity [25]: 19%
- inhibition [26]: Active
- Activity [27]: 3%
- Activity [28]: Dose-dependent effect

— ChEMBL document CHEMBL3758106, “Antitumor Activity of Americanin A Isolated from the Seeds of Phytolacca americana by Regulating the ATM/ATR Signaling Pathway and the Skp2-p27 Axis in Human Colon Cancer Cells” (J Nat Prod, 2015)
